From ChEMBL document CHEMBL1129534, “Antitumor agents. 163. Three-dimensional quantitative structure-activity relationship study of 4'-O-demethylepipodophyllotoxin analogs using the modified CoMFA/q2-GRS approach” (J Med Chem, 1996) come the findings set out here.

Each structure is given as a SMILES string. “And” between values parts separate entries of the source, which are not always exact repeats. Equal values may be shown once.

The assay concerns the target DNA topoisomerase II (Homo sapiens) (UniProt P11388+Q02880). The experiment in a line: Compound tested for ability to form a cellular covalent topoisomerase II-DNA complex. It counts as functional. In short, it runs like this: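 Read-out is intracellular covalent topoisomerase II–DNA complex formation, scored as the percentage of cellular protein–DNA complex formed (PCPDCF). For CoMFA modelling the values were transformed to ln(PCPDCF + 1).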
`COc1cc([C@@H]2c3cc4c(cc3[C@@H](NC[C@H](C)O)[C@H]3COC(=O)[C@H]23)OCO4)cc(OC)c1O` returned a Protein-DNA complex formation of 167%.

`COc1ccc(N[C@@H]2c3cc4c(cc3[C@@H](c3cc(OC)c(O)c(OC)c3)[C@H]3C(=O)OC[C@@H]32)OCO4)cc1OC`: the Protein-DNA complex formation was 180%.

`COc1cc([C@@H]2c3cc4c(cc3[C@@H](Oc3ccc(F)cc3)[C@H]3COC(=O)[C@H]23)OCO4)cc(OC)c1O` came in with a Protein-DNA complex formation of 57%.

Take `COc1cc([C@@H]2c3cc4c(cc3[C@@H](NC(=O)c3cccc(C#N)c3)[C@H]3COC(=O)[C@H]23)OCO4)cc(OC)c1O`: the Protein-DNA complex formation turned out to be 149%.

For `COc1cc([C@@H]2c3cc4c(cc3[C@@H](NCc3ccccc3N)[C@H]3COC(=O)[C@H]23)OCO4)cc(OC)c1O`, the Protein-DNA complex formation came to 184%.

`COc1cc([C@@H]2c3cc4c(cc3[C@@H](NCc3ccccc3[N+](=O)[O-])[C@H]3COC(=O)[C@H]23)OCO4)cc(OC)c1O` returned a Protein-DNA complex formation of 144%.

As to `COc1cc([C@@H]2c3cc4c(cc3[C@@H](Nc3ccc(C(=O)O)cc3)[C@H]3COC(=O)[C@H]23)OCO4)cc(OC)c1O`, the Protein-DNA complex formation is 6.9% and 1.9%.

The compound `COc1cc([C@@H]2c3cc4c(cc3[C@@H](NCc3ccc(C(F)(F)F)cc3)[C@H]3COC(=O)[C@H]23)OCO4)cc(OC)c1O` yielded a Protein-DNA complex formation of 99%.

Regarding `COc1cc([C@@H]2c3cc4c(cc3[C@H](O)[C@H]3COC(=O)[C@H]23)OCO4)cc(OC)c1O`, the Protein-DNA complex formation was 3.3%.

The compound `COc1cc([C@@H]2c3cc4c(cc3[C@@H](NCc3cccc(Cl)c3)[C@H]3COC(=O)[C@H]23)OCO4)cc(OC)c1O` came in with a Protein-DNA complex formation of 159%.

`COc1cc([C@@H]2c3cc4c(cc3[C@@H](O[C@@H]3O[C@@H]5CO[C@@H](C)O[C@H]5[C@H](O)[C@H]3O)[C@H]3COC(=O)[C@H]23)OCO4)cc(OC)c1O` had a Protein-DNA complex formation of 100%.

In turn, `COc1cc([C@@H]2c3cc4c(cc3[C@@H](Nc3cccc(Br)c3)[C@H]3COC(=O)[C@H]23)OCO4)cc(OC)c1O` returned a Protein-DNA complex formation of 62%.

With `COc1cc([C@@H]2c3cc4c(cc3[C@@H](NCc3ccccc3)[C@H]3COC(=O)[C@H]23)OCO4)cc(OC)c1O`, the Protein-DNA complex formation is 181%.

For `COc1cc([C@@H]2c3cc4c(cc3[C@@H](Nc3cc(N)ccc3O)[C@H]3COC(=O)[C@H]23)OCO4)cc(OC)c1O`, the Protein-DNA complex formation came out at 11%.

`COc1cc([C@@H]2c3cc4c(cc3[C@@H](NCc3cccc(C#N)c3)[C@H]3COC(=O)[C@H]23)OCO4)cc(OC)c1O` gave a Protein-DNA complex formation of 225%.

Regarding `COC(=O)c1cc(N[C@@H]2c3cc4c(cc3[C@@H](c3cc(OC)c(O)c(OC)c3)[C@H]3C(=O)OC[C@@H]32)OCO4)ccc1O`, the Protein-DNA complex formation was 83%.

Regarding `COC(=O)c1cc(N[C@@H]2c3cc4c(cc3[C@@H](c3cc(OC)c(O)c(OC)c3)[C@H]3C(=O)OC[C@@H]32)OCO4)cc(C(=O)OC)c1`, the Protein-DNA complex formation was 50%.

Compound `COc1cc([C@@H]2c3cc4c(cc3[C@@H](NCCO)[C@H]3COC(=O)[C@H]23)OCO4)cc(OC)c1O` registered a Protein-DNA complex formation of 121%.

Compound `COc1cc([C@@H]2c3cc4c(cc3[C@@H](NC(=O)c3ccc(N)cc3)[C@H]3COC(=O)[C@H]23)OCO4)cc(OC)c1O` displayed a Protein-DNA complex formation of 120%.

Compound `COc1cc([C@@H]2c3cc4c(cc3[C@@H](Nc3ccc(N5CCOCC5)cc3)[C@H]3COC(=O)[C@H]23)OCO4)cc(OC)c1O` showed a Protein-DNA complex formation of 140%.

Compound `COc1cc([C@@H]2c3cc4c(cc3[C@@H](Nc3ccccc3)[C@H]3COC(=O)[C@H]23)OCO4)cc(OC)c1O` had a Protein-DNA complex formation of 243%.

Compound `COc1cc([C@@H]2c3cc4c(cc3[C@@H](OC(=O)c3ccc(N)cc3)[C@H]3COC(=O)[C@H]23)OCO4)cc(OC)c1O` showed a Protein-DNA complex formation of 94%.

Compound `COc1cc([C@@H]2c3cc4c(cc3[C@@H](NC(=O)c3ccc([N+](=O)[O-])cc3)[C@H]3COC(=O)[C@H]23)OCO4)cc(OC)c1O` yielded a Protein-DNA complex formation of 160%.

In turn, `COc1cc([C@@H]2c3cc4c(cc3[C@@H](Nc3cccc(C(C)=O)c3)[C@H]3COC(=O)[C@H]23)OCO4)cc(OC)c1O` came in with a Protein-DNA complex formation of 150%.

As for `COc1cc([C@@H]2c3cc4c(cc3[C@@H](NCCN(C)C)[C@H]3COC(=O)[C@H]23)OCO4)cc(OC)c1O`, the Protein-DNA complex formation is 183% and 203%.

Regarding `COc1cc([C@@H]2c3cc4c(cc3[C@@H](NC(=O)c3ccccc3O)[C@H]3COC(=O)[C@H]23)OCO4)cc(OC)c1O`, the Protein-DNA complex formation was determined as 160%.

For `COc1cc([C@@H]2c3cc4c(cc3[C@@H](NCCCN(C)C)[C@H]3COC(=O)[C@H]23)OCO4)cc(OC)c1O`, the Protein-DNA complex formation is 186% and 179%.

`COc1cc([C@@H]2c3cc4c(cc3[C@@H](Nc3ccc([N+](=O)[O-])cc3)[C@H]3COC(=O)[C@H]23)OCO4)cc(OC)c1O` had a Protein-DNA complex formation of 323%.

In turn, `COc1cc([C@@H]2c3cc4c(cc3[C@@H](NC(=O)c3cccc(N)c3)[C@H]3COC(=O)[C@H]23)OCO4)cc(OC)c1O` came in with a Protein-DNA complex formation of 149%.

Consider `COc1cc([C@@H]2c3cc4c(cc3[C@@H](NC(=O)c3ccccc3F)[C@H]3COC(=O)[C@H]23)OCO4)cc(OC)c1O`, for which the Protein-DNA complex formation amounted to 128%.

`COc1cc(CN[C@@H]2c3cc4c(cc3[C@@H](c3cc(OC)c(O)c(OC)c3)[C@H]3C(=O)OC[C@@H]32)OCO4)cc(OC)c1` displayed a Protein-DNA complex formation of 144%.

The compound `COc1cc([C@@H]2c3cc4c(cc3[C@@H](Nc3cccc(O)c3)[C@H]3COC(=O)[C@H]23)OCO4)cc(OC)c1O` registered a Protein-DNA complex formation of 290%.

Regarding `COc1cc([C@@H]2c3cc4c(cc3[C@@H](NC(=O)c3ccc(F)cc3)[C@H]3COC(=O)[C@H]23)OCO4)cc(OC)c1O`, the Protein-DNA complex formation was 117%.
